Assay results taken from ChEMBL document CHEMBL3632620, “Synthesis, characterization, crystal structure determination and biological screening of novel N-1 and C5 alkyl substituted scaffolds of pyrimidine” (2015).
≈ marks a conversion by molar mass, not a printed value. Calls of active or inactive are those of the source. No cut-off for these calls is given here.

Experiments:
[1] = tested on: Salmonella enterica subsp. enterica serovar Abony; experiment: Antibacterial activity against Salmonella abony NCTC 6017 assessed as growth inhibition at 100 ug/ml after 8 to 24 hrs by agar well diffusion method; assay type: functional; settings: read-out: DIZ
Summary of the method: (§1)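 Agar well diffusion on nutrient agar (peptone, yeast extract, NaCl, 2% agar, pH 7). Suspensions were set to 0.5 McFarland in sterile water, final inoculum 5x10^7 CFU/mL. Plates were swabbed and left 15 min, then ~4 mm wells received 100 µL compound in DMSO, with DMSO as control. Plates stood 2 h at room temperature, then 24 h at 37 °C. Inhibition zone diameter was measured.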

[2] = tested on: Staphylococcus epidermidis; experiment: Antibacterial activity against Staphylococcus epidermidis ATCC 12228 assessed as growth inhibition at 25 ug/ml after 8 to 24 hrs by agar well diffusion method; assay type: functional; summary of the method: as §1
[3] = tested on: Staphylococcus epidermidis; experiment: Antibacterial activity against Staphylococcus epidermidis ATCC 12228 assessed as growth inhibition at 100 ug/ml after 8 to 24 hrs by agar well diffusion method; assay type: functional; settings: for zone of inhibition at 100 µg/mL: read-out: DIZ; summary of the method: as §1
[4] = tested on: Escherichia coli; experiment: Antibacterial activity against Escherichia coli ATCC 8739 after 24 to 48 hrs; assay type: functional
Summary of the method: (§2)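 Broth MIC in nutrient broth, pH 7.0. Inoculum came from a 16 h culture set to 0.5 McFarland, then diluted 10-fold to 1.2x10^7 CFU/mL. Compounds went from a 4 mg/mL DMSO stock to final 250 to 0.03 µg/mL. Controls were inoculum without compound and compound without inoculum. Incubation was 24-48 h at 37 °C. Then 5 µL was spotted onto agar for 24 h at 37 °C. MIC is the lowest concentration with no visible growth.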

[5] = tested on: Staphylococcus aureus; experiment: Antibacterial activity against Staphylococcus aureus ATCC 6538P after 24 to 48 hrs; assay type: functional; summary of the method: as §2
[6] = tested on: Salmonella enterica subsp. enterica serovar Abony; experiment: Antibacterial activity against Salmonella abony NCTC 6017 after 24 to 48 hrs; assay type: functional; summary of the method: as §2
[7] = tested on: Staphylococcus epidermidis; experiment: Antibacterial activity against Staphylococcus epidermidis ATCC 12228 after 24 to 48 hrs; assay type: functional; summary of the method: as §2
[8] = tested on: Escherichia coli; experiment: Antibacterial activity against Escherichia coli ATCC 8739 assessed as growth inhibition at 25 to 100 ug/ml at 12 hrs by agar well diffusion method; assay type: functional, organism-based
[9] = tested on: Staphylococcus aureus; experiment: Antibacterial activity against Staphylococcus aureus ATCC 6538P assessed as growth inhibition at 25 to 100 ug/ml at 12 hrs by agar well diffusion method; assay type: functional, organism-based
[10] = tested on: Salmonella enterica subsp. enterica serovar Abony; experiment: Antibacterial activity against Salmonella abony NCTC 6017 assessed as growth inhibition at 25 to 100 ug/ml at 12 hrs by agar well diffusion method; assay type: functional, organism-based
[11] = tested on: Staphylococcus epidermidis; experiment: Antibacterial activity against Staphylococcus epidermidis ATCC 12228 assessed as growth inhibition at 25 to 100 ug/ml at 12 hrs by agar well diffusion method; assay type: functional, organism-based
[12] = tested on: Escherichia coli; experiment: Antibacterial activity against Escherichia coli ATCC 8739 assessed as growth inhibition at 25 ug/ml after 8 to 24 hrs by agar well diffusion method; assay type: functional; settings: read-out: DIZ; summary of the method: as §1
[13] = tested on: Escherichia coli; experiment: Antibacterial activity against Escherichia coli ATCC 8739 assessed as growth inhibition at 100 ug/ml after 8 to 24 hrs by agar well diffusion method; assay type: functional; settings: read-out: DIZ; summary of the method: as §1
[14] = tested on: Staphylococcus aureus; experiment: Antibacterial activity against Staphylococcus aureus ATCC 6538P assessed as growth inhibition at 25 ug/ml after 8 to 24 hrs by agar well diffusion method; assay type: functional; settings: read-out: DIZ; summary of the method: as §1
[15] = tested on: Staphylococcus aureus; experiment: Antibacterial activity against Staphylococcus aureus ATCC 6538P assessed as growth inhibition at 100 ug/ml after 8 to 24 hrs by agar well diffusion method; assay type: functional; settings: read-out: DIZ; summary of the method: as §1
[16] = tested on: Salmonella enterica subsp. enterica serovar Abony; experiment: Antibacterial activity against Salmonella abony NCTC 6017 assessed as growth inhibition at 25 ug/ml after 8 to 24 hrs by agar well diffusion method; assay type: functional; settings: read-out: DIZ; summary of the method: as §1

| Structure (SMILES) | MIC [4] | MIC [5] | MIC [6] | MIC [7] | zone of inhibition at 100 µg/mL [1] | diameter of the inhibition zone (DIZ) [2] | zone of inhibition at 100 µg/mL [3] | Activity [8] | Activity [9] | Activity [10] | Activity [11] | zone of inhibition at 25 µg/mL [12] | zone of inhibition at 100 µg/mL [13] | zone of inhibition at 25 µg/mL [14] | zone of inhibition at 100 µg/mL [15] | zone of inhibition at 25 µg/mL [16] | diameter of the inhibition zone (DIZ) [3] | zone of inhibition at 25 µg/mL ([2]; read-out: DIZ) |
| --- | --- | --- | --- | --- | --- | --- | --- | --- | --- | --- | --- | --- | --- | --- | --- | --- | --- | --- |
| CCOC(=O)C1(C)C(C)NC(=O)N(C)C1c1ccccc1 (stereo not drawn) | 68 µg/mL (≈ 234 µM) | 125 µg/mL (≈ 430 µM) | 125 µg/mL (≈ 430 µM) | 68 µg/mL (≈ 234 µM) | 10 mm | inactive | 14 mm | inactive | inactive | inactive | inactive | 12 mm | 13 mm | 10 mm | 10 mm | 9 mm | – | – |
| CCOC(=O)C1(C)C(C)NC(=O)N(C)C1c1ccc(N(C)C)cc1 (stereo not drawn) | 68 µg/mL (≈ 204 µM) | 32 µg/mL (≈ 96 µM) | 16 µg/mL (≈ 48 µM) | > 250 µg/mL | 22 mm | inactive | – | inactive | inactive | inactive | inactive | 10 mm | 14 mm | 12 mm | 16 mm | 10 mm | inactive | – |
| O=C(N[C@H](CO)[C@H](O)c1ccc([N+](=O)[O-])cc1)C(Cl)Cl [CHLORAMPHENICOL] | – | 8 µg/mL (≈ 24.8 µM) | 4 µg/mL (≈ 12.4 µM) | 4 µg/mL (≈ 12.4 µM) | 32 mm | – | 35 mm | – | – | – | – | 20 mm | 24 mm | 20 mm | 28 mm | 19 mm | – | 14 mm |
| CCOC(=O)C1(C)C(C)NC(=O)N(C)C1c1ccccc1[N+](=O)[O-] (stereo not drawn) | 32 µg/mL (≈ 95.4 µM) | 8 µg/mL (≈ 23.9 µM) | 16 µg/mL (≈ 47.7 µM) | > 250 µg/mL | 24 mm | inactive | – | inactive | inactive | inactive | inactive | 13 mm | 18 mm | 14 mm | 28 mm | 15 mm | inactive | – |
| CN[C@@H]1[C@H](O[C@H]2[C@H](O[C@H]3[C@H](O)[C@@H](O)[C@H](N=C(N)N)[C@@H](O)[C@@H]3N=C(N)N)O[C@@H](C)[C@]2(O)C=O)O[C@@H](CO)[C@H](O)[C@H]1O [STREPTOMYCIN] | 32 µg/mL (≈ 55 µM) | 32 µg/mL (≈ 55 µM) | 32 µg/mL (≈ 55 µM) | > 250 µg/mL | 18 mm | inactive | – | – | – | – | – | 14 mm | 16 mm | 12 mm | 16 mm | 25 mm | inactive | – |

More lines, main results first:

| MIC [4] | MIC [5] | MIC [6] | MIC [7] | Structure (SMILES) | zone of inhibition at 100 µg/mL [1] | diameter of the inhibition zone (DIZ) [2] | zone of inhibition at 100 µg/mL [3] | Activity [8] | Activity [9] | Activity [10] | Activity [11] | zone of inhibition at 25 µg/mL [12] | zone of inhibition at 100 µg/mL [13] | zone of inhibition at 25 µg/mL [14] | zone of inhibition at 100 µg/mL [15] | zone of inhibition at 25 µg/mL [16] | diameter of the inhibition zone (DIZ) [3] | zone of inhibition at 25 µg/mL ([2]; read-out: DIZ) |
| --- | --- | --- | --- | --- | --- | --- | --- | --- | --- | --- | --- | --- | --- | --- | --- | --- | --- | --- |
| 125 µg/mL (≈ 408 µM) | 68 µg/mL (≈ 222 µM) | 68 µg/mL (≈ 222 µM) | > 250 µg/mL | CCOC(=O)C1(C)C(C)NC(=O)N(C)C1c1ccc(O)cc1 (stereo not drawn) | 14 mm | inactive | – | inactive | inactive | inactive | inactive | 8 mm | 10 mm | 10 mm | 12 mm | 11 mm | inactive | – |
| 68 µg/mL (≈ 212 µM) | 68 µg/mL (≈ 212 µM) | 68 µg/mL (≈ 212 µM) | > 250 µg/mL | CCOC(=O)C1(C)C(C)NC(=O)N(C)C1c1ccc(OC)cc1 (stereo not drawn) | 13 mm | inactive | – | inactive | inactive | inactive | inactive | 13 mm | 14 mm | 10 mm | 12 mm | 10 mm | inactive | – |
| 32 µg/mL (≈ 99.2 µM) | 32 µg/mL (≈ 99.2 µM) | 32 µg/mL (≈ 99.2 µM) | > 250 µg/mL | CCOC(=O)C1(C)C(C)NC(=S)N(C)C1c1ccc(O)cc1 (stereo not drawn) | 20 mm | inactive | – | inactive | inactive | inactive | inactive | 17 mm | 20 mm | 13 mm | 15 mm | 16 mm | inactive | – |
| 16 µg/mL (≈ 47.6 µM) | 32 µg/mL (≈ 95.1 µM) | 32 µg/mL (≈ 95.1 µM) | > 250 µg/mL | CCOC(=O)C1(C)C(C)NC(=S)N(C)C1c1ccc(OC)cc1 (stereo not drawn) | 15 mm | inactive | – | inactive | inactive | inactive | inactive | 15 mm | 22 mm | 12 mm | 16 mm | 16 mm | inactive | – |
| 16 µg/mL (≈ 46.9 µM) | 16 µg/mL (≈ 46.9 µM) | 8 µg/mL (≈ 23.5 µM) | > 250 µg/mL | CCOC(=O)C1(C)C(C)NC(=S)N(C)C1c1ccc(Cl)cc1 (stereo not drawn) | 28 mm | inactive | – | inactive | inactive | inactive | inactive | 20 mm | 20 mm | 18 mm | 23 mm | 18 mm | inactive | – |
| 32 µg/mL (≈ 98.5 µM) | 68 µg/mL (≈ 209 µM) | 125 µg/mL (≈ 385 µM) | 68 µg/mL (≈ 209 µM) | CCOC(=O)C1(C)C(C)NC(=O)N(C)C1c1ccc(Cl)cc1 (stereo not drawn) | 10 mm | inactive | 13 mm | inactive | inactive | inactive | inactive | 10 mm | 14 mm | 12 mm | 16 mm | 9 mm | – | – |
| 16 µg/mL (≈ 52.2 µM) | 68 µg/mL (≈ 222 µM) | 32 µg/mL (≈ 104 µM) | > 250 µg/mL | CCOC(=O)C1(C)C(C)NC(=S)N(C)C1c1ccccc1 (stereo not drawn) | 18 mm | inactive | – | inactive | inactive | inactive | inactive | 14 mm | 21 mm | 10 mm | 13 mm | 16 mm | inactive | – |
